Activity calls are given as the source filed them. The rule behind the calls is not given here.
How the values were obtained:
[1] = target: 72 kDa type IV collagenase (Homo sapiens, UniProt P08253); assay: Inhibition of human recombinant MMP2 using Mca-Lys-Pro-Leu-Gly-Leu-Dpa-Ala-Arg-NH2 substrate by spectrophotometry
Procedure, shortened: (§1)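 Fluorogenic cleavage kinetics with 0.2–0.5 nM recombinant human MMP in 50 mM Tris/HCl pH 6.8 with 10 mM CaCl2 at 25 °C. […] Fluorescence is monitored. Ki is derived by the Horovitz–Levitski method, as the mean ± SD of three experiments.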

[2] = target: T1, Matrilysin (Homo sapiens, UniProt P09237); assay: Inhibition of human recombinant MMP7 using Mca-Lys-Pro-Leu-Gly-Leu-Dpa-Ala-Arg-NH2 substrate by spectrophotometry; procedure, shortened: as §1
T1 sequence (P09237 whole entry): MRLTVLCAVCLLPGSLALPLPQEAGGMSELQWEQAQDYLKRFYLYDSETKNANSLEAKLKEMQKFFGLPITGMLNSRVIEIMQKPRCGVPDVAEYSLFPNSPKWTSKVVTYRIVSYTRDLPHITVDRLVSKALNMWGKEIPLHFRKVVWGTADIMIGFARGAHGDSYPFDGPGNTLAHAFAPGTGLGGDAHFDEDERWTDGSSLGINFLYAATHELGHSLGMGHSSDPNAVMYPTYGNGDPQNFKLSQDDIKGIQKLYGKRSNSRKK

[3] = target: Matrix metalloproteinase-9 (Homo sapiens, UniProt P14780); assay: Inhibition of human recombinant MMP9 using Mca-Lys-Pro-Leu-Gly-Leu-Dpa-Ala-Arg-NH2 substrate by spectrophotometry; procedure, shortened: as §1
[4] = target: Macrophage metalloelastase (Homo sapiens, UniProt P39900); assay: Inhibition of human recombinant MMP12 using Mca-Lys-Pro-Leu-Gly-Leu-Dpa-Ala-Arg-NH2 substrate by spectrophotometry; procedure, shortened: as §1
[5] = target: Collagenase 3 (Homo sapiens, UniProt P45452); assay: Inhibition of human recombinant MMP13 using Mca-Lys-Pro-Leu-Gly-Leu-Dpa-Ala-Arg-NH2 substrate by spectrophotometry; procedure, shortened: as §1
[6] = target: Macrophage metalloelastase (Mus musculus) (UniProt P34960); assay: Inhibition of mouse recombinant MMP12 using Mca-Lys-Pro-Leu-Gly-Leu-Dpa-Ala-Arg-NH2 substrate by spectrophotometry
[7] = species on record: Homo sapiens; assay: Selectivity index, ratio of Ki for inhibition of human recombinant MMP9 for Ki for inhibition of human recombinant MMP12
[8] = species on record: Homo sapiens; assay: Selectivity index, ratio of Ki for inhibition of human recombinant MMP7 for Ki for inhibition of human recombinant MMP12
[9] = species on record: Homo sapiens; assay: Selectivity index, ratio of Ki for inhibition of human recombinant MMP13 for Ki for inhibition of human recombinant MMP12

Sequence of Macrophage metalloelastase (Mus musculus) (P34960 110-473 limits assumed): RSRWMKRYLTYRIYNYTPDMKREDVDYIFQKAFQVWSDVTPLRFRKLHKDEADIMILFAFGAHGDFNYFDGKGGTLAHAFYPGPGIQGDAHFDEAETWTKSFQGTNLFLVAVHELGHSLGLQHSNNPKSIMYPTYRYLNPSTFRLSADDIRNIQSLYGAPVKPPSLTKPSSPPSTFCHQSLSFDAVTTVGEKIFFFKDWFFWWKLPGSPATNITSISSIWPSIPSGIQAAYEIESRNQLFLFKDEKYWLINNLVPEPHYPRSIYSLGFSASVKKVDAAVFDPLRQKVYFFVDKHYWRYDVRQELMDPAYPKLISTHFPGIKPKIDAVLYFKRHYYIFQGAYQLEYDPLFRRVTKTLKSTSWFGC
Sequence of 72 kDa type IV collagenase (P08253 whole entry): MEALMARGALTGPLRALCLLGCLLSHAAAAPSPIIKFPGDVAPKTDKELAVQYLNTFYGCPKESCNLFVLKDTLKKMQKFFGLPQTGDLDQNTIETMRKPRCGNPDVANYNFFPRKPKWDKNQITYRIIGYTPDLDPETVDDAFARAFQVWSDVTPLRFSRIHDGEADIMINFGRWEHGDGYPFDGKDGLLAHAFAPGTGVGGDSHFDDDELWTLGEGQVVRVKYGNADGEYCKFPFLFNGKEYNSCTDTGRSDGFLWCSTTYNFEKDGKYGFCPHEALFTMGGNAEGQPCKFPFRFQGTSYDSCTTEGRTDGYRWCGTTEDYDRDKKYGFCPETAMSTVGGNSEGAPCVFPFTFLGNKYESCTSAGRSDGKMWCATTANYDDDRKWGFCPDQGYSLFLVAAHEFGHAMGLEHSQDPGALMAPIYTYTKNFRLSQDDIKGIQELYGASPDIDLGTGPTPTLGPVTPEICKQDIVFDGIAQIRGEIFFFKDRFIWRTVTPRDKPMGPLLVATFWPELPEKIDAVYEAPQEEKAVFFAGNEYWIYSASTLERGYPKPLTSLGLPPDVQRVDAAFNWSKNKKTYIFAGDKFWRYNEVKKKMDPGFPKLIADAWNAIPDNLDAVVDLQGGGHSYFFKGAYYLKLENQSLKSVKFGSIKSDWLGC
Sequence of Matrix metalloproteinase-9 (P14780 whole entry): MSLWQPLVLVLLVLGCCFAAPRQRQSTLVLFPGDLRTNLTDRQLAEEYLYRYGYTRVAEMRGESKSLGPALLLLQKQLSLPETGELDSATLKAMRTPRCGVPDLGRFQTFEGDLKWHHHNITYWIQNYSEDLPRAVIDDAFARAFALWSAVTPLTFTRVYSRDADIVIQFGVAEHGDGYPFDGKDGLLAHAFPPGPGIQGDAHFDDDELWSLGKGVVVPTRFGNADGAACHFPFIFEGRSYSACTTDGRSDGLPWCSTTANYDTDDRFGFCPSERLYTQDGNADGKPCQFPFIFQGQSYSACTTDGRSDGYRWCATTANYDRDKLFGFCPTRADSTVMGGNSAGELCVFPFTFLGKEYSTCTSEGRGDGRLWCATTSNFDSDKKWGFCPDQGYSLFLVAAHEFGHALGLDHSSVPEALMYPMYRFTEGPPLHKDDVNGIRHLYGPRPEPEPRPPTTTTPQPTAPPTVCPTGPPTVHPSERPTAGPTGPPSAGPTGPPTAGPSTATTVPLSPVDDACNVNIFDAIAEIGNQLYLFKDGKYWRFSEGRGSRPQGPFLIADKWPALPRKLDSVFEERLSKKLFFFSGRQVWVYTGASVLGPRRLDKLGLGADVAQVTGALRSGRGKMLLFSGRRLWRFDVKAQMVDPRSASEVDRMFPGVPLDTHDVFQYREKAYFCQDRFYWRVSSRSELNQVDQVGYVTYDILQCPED
Sequence of Macrophage metalloelastase (P39900 whole entry): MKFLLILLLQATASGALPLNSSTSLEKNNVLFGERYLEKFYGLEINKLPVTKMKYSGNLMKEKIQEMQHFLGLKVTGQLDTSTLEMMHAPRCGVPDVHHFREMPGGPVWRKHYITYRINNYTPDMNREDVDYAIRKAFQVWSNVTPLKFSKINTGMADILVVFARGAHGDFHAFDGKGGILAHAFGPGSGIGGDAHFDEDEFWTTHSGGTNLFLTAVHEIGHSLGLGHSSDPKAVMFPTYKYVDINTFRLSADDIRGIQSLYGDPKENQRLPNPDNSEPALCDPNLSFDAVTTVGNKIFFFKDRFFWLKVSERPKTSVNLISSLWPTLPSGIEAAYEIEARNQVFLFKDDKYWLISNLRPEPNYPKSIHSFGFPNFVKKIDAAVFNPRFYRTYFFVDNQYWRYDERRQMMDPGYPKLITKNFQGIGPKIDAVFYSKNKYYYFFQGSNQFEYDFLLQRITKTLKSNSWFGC

Row | SMILES | Ki [1] | Ki [2] | Ki [3] | Ki [4] | Ki [5] | inhibition (qualitative) [6] | Ratio Ki [7] | Ratio Ki [8] | Ratio Ki [9]
1 | CC(C)C[C@H]1C(=O)N[C@H](C(=O)O)Cc2ccc(cc2)OCCC[C@@H]1C(=O)NO | 300 nM | 39 nM | 1100 nM | 1.1 nM | 31 nM | Active |  |  | 
2 | CNC(=O)[C@H](CCCNC(=N)N)NC(=O)[C@@H]1Cc2ccc(cc2)OCCC[C@H](C(=O)NO)[C@@H](CC(C)C)C(=O)N1 |  |  |  |  |  | Active |  |  | 
3 | CC(C)C[C@H](CC(=O)NO)C(=O)N[C@@H](Cc1ccc(OCCNC(=O)c2ccc(NN)nc2)cc1)C(=O)O | > 5000 nM | > 5000 nM | 155 nM | 8.9 nM | > 5000 nM | Active | 17 |  | 
4 | CC(C)C[C@H](CC(=O)NO)C(=O)N[C@@H](Cc1ccccc1)C(=O)N[C@@H](CCC(=O)O)C(=O)NCCNC(=O)c1ccc(NN)nc1 | 222 nM | 615 nM | 1300 nM | 7.5 nM | 78 nM | Active |  |  | 
5 | CC(C)C[C@H]1C(=O)N[C@H](C(=O)N[C@@H](CCC(=O)O)C(=O)O)Cc2ccc(cc2)OCCC[C@@H]1C(=O)NO | 396 nM | 14.6 nM | 2110 nM | 1.2 nM | 89 nM | Active |  | 12 | 74
6 | CC(C)C[C@H](CC(=O)NO)C(=O)N[C@@H](Cc1ccccc1)C(=O)O | 164 nM | 323 nM | 125 nM | 11.8 nM | 81 nM | Active |  |  | 
